Data from ChEMBL document CHEMBL4308900, “Synthesis and identification of 2,4-bisanilinopyrimidines bearing 2,2,6,6-tetramethylpiperidine-N-oxyl as potential Aurora A inhibitors” (Bioorg Med Chem, 2019).
Active and inactive are the calls of the source. The rule behind the calls is not given here.

Key:
HeLa [1] = assay: Antiproliferative activity against human HeLa cells after 48 hrs by MTT assay; type: functional
How it was run: (§1)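 MTT assay: cells attached 4–6 h at 37 °C, 5% CO2, then exposed 48 h to graded concentrations from DMSO stocks; 5 mg/mL MTT added for 4 h, formazan dissolved in DMSO, absorbance at 490 nm. GI50 from log plot of percent of control versus concentration; mean of three independent experiments.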

LoVo = assay: Antiproliferative activity against human LoVo cells after 48 hrs by MTT assay; type: functional; how it was run: as §1
HeLa [2] = assay: Disruption of spindle formation in human HeLa cells assessed as shrinkage of microtubule spindles at 1 uM after 24 hrs by DAPI staining based immunofluorescence microscopic analysis; type: functional, cell-based
How it was run: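 HeLa cells on coverslips treated 24 h (0.1 or 1 μM; DMSO control); fixed in 4% paraformaldehyde, permeabilised in 0.1% Triton X-100 with 2% BSA, anti-α-tubulin overnight at 4 °C, FITC secondary 2 h room temperature, DAPI for DNA; confocal imaging.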

HeLa [3] = assay: Cell cycle arrest in human HeLa cells assessed as accumulation at G1 phase at 1 uM after 12 hrs by propidium iodide staining-based flow cytometric analysis (reference value: 70.68%); type: functional
How it was run: (§2)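 HeLa cells exposed 12 h to 1 or 5 μM compound diluted from DMSO (DMSO control), fixed, stained with propidium iodide; DNA content measured by flow cytometry and G1, S, G2/M fractions calculated from the DNA histogram.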

HeLa [4] = assay: Cell cycle arrest in human HeLa cells assessed as accumulation at G2/M phase at 1 uM after 12 hrs by propidium iodide staining-based flow cytometric analysis (reference value: 23.57%); type: functional; how it was run: as §2
HeLa [5] = assay: Cell cycle arrest in human HeLa cells assessed as accumulation at G2/M phase at 5 uM after 12 hrs by propidium iodide staining-based flow cytometric analysis (reference value: 23.57%); type: functional; how it was run: as §2
HeLa [6] = assay: Cell cycle arrest in human HeLa cells assessed as decrease in cdc2 protein expression up to 5 uM after 12 hrs by Western blot analysis; type: functional, cell-based
How it was run: (§3)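 HeLa cells treated 12 h (0.1, 1, 5 μM for apoptosis proteins); lysed in Tris pH 7.5/NP-40/SDS buffer with protease inhibitors, equal protein on 10% SDS-PAGE, PVDF, 5% BSA block, primary antibodies overnight at 4 °C, β-actin loading control; mean ± SD.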

HeLa [7] = assay: Induction of apoptosis in human HeLa cells assessed as early apoptotic cells at 0.1 uM after 12 hrs by Annexin V-FITC/propidium iodide staining-based flow cytometric analysis (reference value: 0.75%); type: functional
HeLa [8] = assay: Induction of apoptosis in human HeLa cells assessed as late apoptotic cells at 0.1 uM after 12 hrs by Annexin V-FITC/propidium iodide staining-based flow cytometric analysis (reference value: 2.32%); type: functional
HeLa [9] = assay: Induction of apoptosis in human HeLa cells assessed as viable cells at 1 uM after 12 hrs by Annexin V-FITC/propidium iodide staining-based flow cytometric analysis (reference value: 91.02%); type: functional; conditions: read-out: Activity
HeLa [10] = assay: Induction of apoptosis in human HeLa cells assessed as early apoptotic cells at 1 uM after 12 hrs by Annexin V-FITC/propidium iodide staining-based flow cytometric analysis (reference value: 0.75%); type: functional
HeLa [11] = assay: Induction of apoptosis in human HeLa cells assessed as necrotic cells at 1 uM after 12 hrs by Annexin V-FITC/propidium iodide staining-based flow cytometric analysis (reference value: 5.92%); type: functional
HeLa [12] = assay: Induction of apoptosis in human HeLa cells assessed as early apoptotic cells at 5 uM after 12 hrs by Annexin V-FITC/propidium iodide staining-based flow cytometric analysis (reference value: 0.75%); type: functional
HeLa [13] = assay: Induction of apoptosis in human HeLa cells assessed as late apoptotic cells at 5 uM after 12 hrs by Annexin V-FITC/propidium iodide staining-based flow cytometric analysis (reference value: 2.32%); type: functional
HeLa [14] = assay: Induction of apoptosis in human HeLa cells assessed as upregulation of Bad protein expression up to 5 uM after 12 hrs by Western blot analysis; type: functional, cell-based; how it was run: as §3
HeLa [15] = assay: Induction of apoptosis in human HeLa cells assessed as upregulation of Bax protein expression up to 5 uM after 12 hrs by Western blot analysis; type: functional, cell-based; how it was run: as §3
HeLa [16] = assay: Induction of apoptosis in human HeLa cells assessed as upregulation of caspase-3 protein expression up to 5 uM after 12 hrs by Western blot analysis; type: functional, cell-based; how it was run: as §3
HeLa [17] = assay: Induction of apoptosis in human HeLa cells assessed as upregulation of caspase-9 protein expression up to 5 uM after 12 hrs by Western blot analysis; type: functional, cell-based; how it was run: as §3
HeLa [18] = assay: Induction of apoptosis in human HeLa cells assessed as downregulation of Bcl-2 protein expression up to 5 uM after 12 hrs by Western blot analysis; type: functional, cell-based; how it was run: as §3
HeLa [19] = assay: Cell cycle arrest in human HeLa cells assessed as accumulation at G2/M phase after 12 hrs by propidium iodide staining-based flow cytometric analysis; type: functional; how it was run: as §2
Aurora kinase A [20] = molecular target: T1, Aurora kinase A (Homo sapiens, UniProt O14965); assay: Inhibition of Aurora A (unknown origin) using kemptide acetate salt as substrate after 30 mins by kinase-Glo luminescence method
T1 sequence (O14965 whole entry): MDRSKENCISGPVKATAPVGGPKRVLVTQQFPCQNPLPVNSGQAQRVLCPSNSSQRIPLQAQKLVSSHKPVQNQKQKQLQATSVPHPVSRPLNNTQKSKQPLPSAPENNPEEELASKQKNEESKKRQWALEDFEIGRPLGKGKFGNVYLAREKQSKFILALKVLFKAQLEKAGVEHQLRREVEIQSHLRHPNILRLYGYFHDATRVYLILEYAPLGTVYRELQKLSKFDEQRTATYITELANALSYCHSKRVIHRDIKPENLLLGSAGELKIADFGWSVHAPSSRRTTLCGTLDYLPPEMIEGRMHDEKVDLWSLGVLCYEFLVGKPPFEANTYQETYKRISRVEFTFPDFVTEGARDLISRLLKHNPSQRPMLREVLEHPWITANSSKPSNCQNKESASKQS

Aurora kinase B [21] = molecular target: T2, Aurora kinase B (Homo sapiens, UniProt Q96GD4); assay: Inhibition of Aurora B (unknown origin) using kemptide acetate salt as substrate after 30 mins by kinase-Glo luminescence method
[22] = molecular target: T3, Aurora kinase A (Homo sapiens) (UniProt O14965); assay: Inhibition of Aurora A phosphorylation at Thr288 residue in human HeLa cells after 12 hrs by Western blot analysis; type: cell-based
T3 sequence (whole entry): T1 sequence (O14965 whole entry)
How it was run: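 HeLa cells given 0, 1.25, 2.5 or 5.0 μM for 12 h; lysates in buffer with phosphatase and protease inhibitors, 10% SDS-PAGE western blot probed for phospho-Aurora A Thr288, phospho-Aurora B Thr232 and total Aurora A/B, β-actin loading control; band levels as mean ± SD versus control.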

Aurora kinase A [23] = molecular target: T1, Aurora kinase A; assay: Inhibition of Aurora A phosphorylation at Thr288 residue in human HeLa cells after 12 hrs by ELISA; type: cell-based
Aurora kinase B [24] = molecular target: T2, Aurora kinase B; assay: Inhibition of Aurora B phosphorylation at Thr232 residue in human HeLa cells after 12 hrs by ELISA; type: cell-based
Homo sapiens = species on record: Homo sapiens; assay: Selectivity ratio of IC50 for Aurora B in human HeLa cells to IC50 for Aurora A in human HeLa cells; type: cell-based
HeLa [25] = assay: Cell cycle arrest in human HeLa cells assessed as decrease in accumulation at G1 phase after 12 hrs by propidium iodide staining-based flow cytometric analysis; type: functional; how it was run: as §2

T2 sequence (Q96GD4 whole entry): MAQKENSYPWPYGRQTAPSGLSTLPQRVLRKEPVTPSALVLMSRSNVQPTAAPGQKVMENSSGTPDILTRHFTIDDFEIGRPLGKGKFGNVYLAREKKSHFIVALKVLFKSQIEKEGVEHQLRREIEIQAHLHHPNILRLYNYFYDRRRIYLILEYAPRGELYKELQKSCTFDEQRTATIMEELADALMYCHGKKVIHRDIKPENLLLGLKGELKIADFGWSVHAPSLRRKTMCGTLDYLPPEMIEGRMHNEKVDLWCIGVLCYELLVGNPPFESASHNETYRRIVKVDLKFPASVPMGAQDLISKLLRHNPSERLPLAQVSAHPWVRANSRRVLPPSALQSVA

## CC1(C)CC(NC(=O)c2ccc(Nc3ncc(F)c(Nc4ccc(C(=O)Nc5ccccc5Cl)cc4)n3)cc2)CC(C)(C)N1[O]
HeLa [1]
  GI50: 400 nM
LoVo
  GI50: 7300 nM
HeLa [2]
  Activity: Active
HeLa [3]
  Activity: 48%
HeLa [4]
  Activity: 40.67%
HeLa [5]
  Activity: 60.33%
HeLa [6]
  Activity: Active
HeLa [7]
  Activity: 1.12%
HeLa [8]
  Activity: 2.94%
HeLa [9]
  viability at 1 µM: 78.7%
HeLa [10]
  Activity: 3.28%
HeLa [11]
  Activity: 9.93%
HeLa [12]
  Activity: 4.85%
HeLa [13]
  Activity: 16.66%
HeLa [14]
  Activity: Active
HeLa [15]
  Activity: Active
HeLa [16]
  Activity: Active
HeLa [17]
  Activity: Active
HeLa [18]
  Activity: Active
HeLa [19]
  Activity: Dose-dependent effect
Aurora kinase A [20]
  IC50: 0.06 nM
Aurora kinase B [21]
  IC50: 2.55 nM
[22]
  inhibition: Dose-dependent effect
Aurora kinase A [23]
  IC50: 8 nM
Aurora kinase B [24]
  IC50: 538 nM
Homo sapiens
  Ratio IC50: 67
HeLa [25]
  Activity: Dose-dependent effect
